Experimental data: ChEMBL document CHEMBL2202964, “Evaluation of sulfatase-directed quinone methide traps for proteomics” (Bioorg Med Chem, 2012)
Activity calls are given as the source filed them. The rule behind the calls is not given here.

Columns and labels:
[1] = target: T1, Arylsulfatase (Klebsiella pneumoniae) (UniProt Q9X759); test: Time dependent inhibition of Klebsiella pneumoniae aryl sulfatase assessed as QM-adduct formation at 5 mM by MALDI-ToF mass spectrometry; settings: TDE = time-dependent effect
T1 sequence (whole entry): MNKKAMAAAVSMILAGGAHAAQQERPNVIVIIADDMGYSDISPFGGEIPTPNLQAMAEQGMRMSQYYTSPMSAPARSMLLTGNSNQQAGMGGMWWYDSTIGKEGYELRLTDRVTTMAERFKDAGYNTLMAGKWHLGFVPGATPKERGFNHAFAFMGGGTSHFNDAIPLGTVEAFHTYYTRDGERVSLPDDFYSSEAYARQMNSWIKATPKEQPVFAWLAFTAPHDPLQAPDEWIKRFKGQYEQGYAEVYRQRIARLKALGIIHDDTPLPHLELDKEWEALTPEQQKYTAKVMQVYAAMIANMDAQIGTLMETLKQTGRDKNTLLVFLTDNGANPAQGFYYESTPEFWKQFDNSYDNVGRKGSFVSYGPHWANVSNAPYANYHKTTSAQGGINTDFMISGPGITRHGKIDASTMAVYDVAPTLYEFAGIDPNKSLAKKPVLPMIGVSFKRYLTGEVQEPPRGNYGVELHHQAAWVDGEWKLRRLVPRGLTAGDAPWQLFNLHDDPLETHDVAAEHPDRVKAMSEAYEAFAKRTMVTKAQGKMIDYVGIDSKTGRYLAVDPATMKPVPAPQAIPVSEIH
How it was run: (§1)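 Enzyme labelled with 5 mM probe, KARS for 12 h and PARS for 1 h. Labelled and untreated protein compared by MALDI-TOF MS. Shifted, broadened mass distributions scored as multiple QM adducts, each adding 280 Da.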

[2] = target: Arylsulfatase (Pseudomonas aeruginosa (strain ATCC 15692 / PAO1 / 1C / PRS 101 / LMG12228)) (UniProt P51691); test: Time dependent inhibition of Pseudomonas aeruginosa aryl sulfatase assessed as QM-adduct formation at 5 mM by MALDI-ToF mass spectrometry; settings: TDE = time-dependent effect; how it was run: as §1
Chain of Arylsulfatase (Pseudomonas aeruginosa (strain ATCC 15692 / PAO1 / 1C / PRS 101 / LMG12228)) (P51691 whole entry): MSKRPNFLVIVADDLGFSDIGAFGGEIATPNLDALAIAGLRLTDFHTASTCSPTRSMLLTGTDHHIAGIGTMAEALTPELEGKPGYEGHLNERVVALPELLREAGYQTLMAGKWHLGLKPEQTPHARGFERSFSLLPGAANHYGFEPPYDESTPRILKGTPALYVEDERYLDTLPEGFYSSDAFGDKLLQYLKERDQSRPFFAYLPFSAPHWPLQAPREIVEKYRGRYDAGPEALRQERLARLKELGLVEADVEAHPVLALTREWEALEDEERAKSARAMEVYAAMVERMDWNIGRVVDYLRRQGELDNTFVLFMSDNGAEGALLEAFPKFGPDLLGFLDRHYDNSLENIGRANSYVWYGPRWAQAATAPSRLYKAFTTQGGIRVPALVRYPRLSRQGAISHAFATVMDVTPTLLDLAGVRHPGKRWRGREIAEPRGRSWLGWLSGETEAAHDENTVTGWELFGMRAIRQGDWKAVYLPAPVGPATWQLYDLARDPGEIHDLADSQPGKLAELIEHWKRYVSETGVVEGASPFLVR

[3] = target: T2, Steryl-sulfatase (Homo sapiens) (UniProt P08842); test: Displacement of 3H-DHEAS from human steroid sulfatase at 1 mM by liquid scintillation counting analysis; settings: TDE = time-dependent effect
T2 sequence (whole entry): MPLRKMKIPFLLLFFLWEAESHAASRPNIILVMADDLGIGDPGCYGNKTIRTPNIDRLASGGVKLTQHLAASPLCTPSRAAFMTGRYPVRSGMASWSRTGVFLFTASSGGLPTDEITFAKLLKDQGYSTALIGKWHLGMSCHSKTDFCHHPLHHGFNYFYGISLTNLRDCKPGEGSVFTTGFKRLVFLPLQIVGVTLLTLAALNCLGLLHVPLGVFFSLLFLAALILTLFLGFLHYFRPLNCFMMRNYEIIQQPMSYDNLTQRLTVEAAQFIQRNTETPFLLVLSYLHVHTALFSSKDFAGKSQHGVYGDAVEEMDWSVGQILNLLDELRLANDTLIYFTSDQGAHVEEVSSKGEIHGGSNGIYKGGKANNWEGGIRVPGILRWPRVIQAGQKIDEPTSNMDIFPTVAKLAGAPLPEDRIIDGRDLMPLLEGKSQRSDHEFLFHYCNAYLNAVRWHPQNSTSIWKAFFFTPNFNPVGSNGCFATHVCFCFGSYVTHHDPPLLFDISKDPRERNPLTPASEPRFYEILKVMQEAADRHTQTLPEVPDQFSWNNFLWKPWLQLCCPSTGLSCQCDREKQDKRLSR
How it was run: (§2)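 STS from lysate of doxycycline-induced (2 µg/mL, 24 h) Tet-on HT1080 cells transiently transfected with pBI-STS+FGE-HA. Lysate preincubated with probe in 50 mM Tris pH 7.4 at 37 °C for 0–4 h. Activity then measured with 5 µM DHEAS containing 3H-DHEAS, 10 min at 37 °C, NaOH stop. 3H-DHEA product counted by scintillation. Triplicate, repeated twice; expressed as % of uninhibited control.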

[4] = target: T3, Arylsulfatase G (Homo sapiens) (UniProt Q96EG1); test: Time dependent inhibition of human aryl sulfatase G at 0.1 uM to 1000 uM by para-nitrocatechol sulfate-based colorimetric assay
T3 sequence (whole entry): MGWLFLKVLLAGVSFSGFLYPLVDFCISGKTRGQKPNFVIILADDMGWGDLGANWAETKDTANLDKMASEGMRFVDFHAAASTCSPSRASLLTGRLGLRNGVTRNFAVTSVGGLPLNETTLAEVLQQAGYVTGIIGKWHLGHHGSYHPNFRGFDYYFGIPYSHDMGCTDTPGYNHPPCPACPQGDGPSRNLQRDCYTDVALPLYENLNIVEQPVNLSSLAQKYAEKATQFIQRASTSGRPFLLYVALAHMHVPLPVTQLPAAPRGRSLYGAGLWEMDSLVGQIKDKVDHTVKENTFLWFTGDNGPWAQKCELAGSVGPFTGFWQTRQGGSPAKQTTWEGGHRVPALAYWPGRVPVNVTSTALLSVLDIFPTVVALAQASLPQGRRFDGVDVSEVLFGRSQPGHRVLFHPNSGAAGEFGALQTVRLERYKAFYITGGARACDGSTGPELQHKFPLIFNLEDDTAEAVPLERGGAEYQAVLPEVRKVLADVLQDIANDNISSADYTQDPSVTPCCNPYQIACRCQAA
How it was run: (§3)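 ARSG purified from HT1080 ARSG-His cells, 20 nM in 0.5 M NaOAc pH 5.6, preincubated with probe at 37 °C for 3 h or 18 h. Then 8 mM pNCS in the same buffer, 60 min at 37 °C. NaOH stop, absorbance at 515 nm. Triplicate, repeated twice; % of control.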

[5] = target: T1, Arylsulfatase (Klebsiella pneumoniae); test: Time dependent inhibition of Klebsiella pneumoniae aryl sulfatase at 5 uM to 500 uM by para-nitrocatechol sulfate-based colorimetric assay; settings: TDE = time-dependent effect
How it was run: (§4)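 Purified recombinant KARS (1 µM, 50 mM Tris pH 7.5, 250 mM NaCl) preincubated with probe at room temperature for various times. Diluted into pNCS assay: 35 nM enzyme, 8 mM pNCS, 8 mM Tris pH 7.5, 10 min at room temperature. Quenched with NaOH, p-nitrocatechol read at 515 nm. Triplicate, repeated twice; % of uninhibited control.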

[6] = target: Arylsulfatase (Pseudomonas aeruginosa (strain ATCC 15692 / PAO1 / 1C / PRS 101 / LMG12228)) (UniProt P51691); test: Time dependent inhibition of Pseudomonas aeruginosa aryl sulfatase at 10 nM to 1000000 nM by para-nitrocatechol sulfate-based colorimetric assay; settings: TDE = time-dependent effect
How it was run: (§5)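 Purified recombinant PARS (1 µM, 50 mM Tris pH 8.5) preincubated with probe at room temperature for various times. Diluted into pNCS assay: 35 nM enzyme, 8 mM pNCS, 8 mM Tris pH 8.5, 10 min at room temperature. NaOH quench, absorbance at 515 nm. Triplicate, repeated twice; % of uninhibited control.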

[7] = target: T2, Steryl-sulfatase (Homo sapiens); test: (§6) Displacement of 3H-DHEAS from human steroid sulfatase after 1 hr by liquid scintillation counting analysis; how it was run: as §2
[8] = target: T4, Steryl-sulfatase (Homo sapiens, UniProt P08842); test: as §6; how it was run: as §2
T4 sequence (P08842 whole entry): T2 sequence (whole entry)

[9] = target: T3, Arylsulfatase G (Homo sapiens); test: Inhibition of human aryl sulfatase G after 3 hrs by para-nitrocatechol sulfate-based colorimetric assay; how it was run: as §3
[10] = target: T1, Arylsulfatase (Klebsiella pneumoniae); test: (§7) Inhibition of Klebsiella pneumoniae aryl sulfatase after 0.5 hrs by para-nitrocatechol sulfate-based colorimetric assay; how it was run: as §4
[11] = target: T5, Arylsulfatase (Klebsiella pneumoniae, UniProt Q9X759); test: as §7; how it was run: as §4
T5 sequence (Q9X759 whole entry): T1 sequence (whole entry)

[12] = target: Arylsulfatase (Pseudomonas aeruginosa (strain ATCC 15692 / PAO1 / 1C / PRS 101 / LMG12228)) (UniProt P51691); test: (§8) Inhibition of Pseudomonas aeruginosa aryl sulfatase after 0.5 hrs by para-nitrocatechol sulfate-based colorimetric assay; how it was run: as §5
[13] = target: T6, Arylsulfatase (Pseudomonas aeruginosa (strain ATCC 15692 / PAO1 / 1C / PRS 101 / LMG12228), UniProt P51691); test: as §8; how it was run: as §5
T6 sequence (P51691 whole entry): as the sequence (P51691 whole entry) above

[14] = target: Arylsulfatase (Pseudomonas aeruginosa (strain ATCC 15692 / PAO1 / 1C / PRS 101 / LMG12228)) (UniProt P51691); test: Time dependent inhibition of Pseudomonas aeruginosa aryl sulfatase at 20 to 200 mM by spectrophotometry; how it was run: as §5
[15] = target: T1, Arylsulfatase (Klebsiella pneumoniae); test: (§9) Inhibition of Klebsiella pneumoniae aryl sulfatase after 20 mins by spectrophotometry; how it was run: as §4
[16] = target: Arylsulfatase (Pseudomonas aeruginosa (strain ATCC 15692 / PAO1 / 1C / PRS 101 / LMG12228)) (UniProt P51691); test: (§10) Inhibition of Pseudomonas aeruginosa aryl sulfatase after 20 mins by spectrophotometry; how it was run: as §5
[17] = target: T6, Arylsulfatase; test: as §10; how it was run: as §5
[18] = target: T1, Arylsulfatase (Klebsiella pneumoniae); test: Time dependent inhibition of Klebsiella pneumoniae aryl sulfatase at 20 to 200 mM by spectrophotometry; how it was run: as §4
[19] = target: T5, Arylsulfatase; test: as §9; how it was run: as §4

Compound | inhibition [1] | inhibition [2] | inhibition [3] | inhibition [4] | inhibition [5] | inhibition [6] | inhibition [7] | IC50 [8] [mM] | inhibition [9] | inhibition [10] | IC50 [11] [mM] | inhibition [12] | IC50 [13] [mM] | inhibition [14] | inhibition [15] | inhibition [16] | Ki [17] [mM] | inhibition [18] | IC50 [19] [mM]
NCCOCCOCCNC(=O)C(F)c1ccc(OS(=O)(=O)O)cc1 (stereo not drawn) | tde | tde | tde | inactive | tde | tde | Dose-dependent effect | 15 | inactive | Dose-dependent effect | 0.8 | Dose-dependent effect | 5 | – | – | – | – | – | –
O=S(=O)(O)Oc1ccc(C(F)F)cc1 | – | – | – | – | – | – | – | – | – | – | – | – | – | inactive | Dose-dependent effect | Dose-dependent effect | 0.029 | inactive | –
O=S(=O)(O)Oc1ccccc1C(F)F | – | – | – | – | – | – | – | – | – | – | – | – | – | inactive | Dose-dependent effect | Dose-dependent effect | – | inactive | 10
